Screening results as filed in PubChem.
Hits are enriched below; roughly 2.1% of the tested compounds scored in any of these assays.
cardiac RTF act: cardiac RTF calcium sensitivity activators, primary screen, biochemical, IANBD-TnC fluorescence, EC20 calcium; activation, % at 7.2 µM; actives 0.24% (n = 340,000); Troponin I, cardiac muscle (Homo sapiens) + Troponin T, cardiac muscle (Homo sapiens) + …; IANBD-labeled TnC RTF fluorescence at EC20 calcium; 0% EC20 calcium, 100% full calcium;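 active = activation above the mean over all tested compounds plus 3 SD, cut at about 30% in these data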;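 also: rise in fluorescence read as greater calcium sensitivity of cardiac thin filaments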
RTF Ca sens inh: cardiac RTF calcium sensitivity inhibitors, primary screen, biochemical, IANBD-TnC fluorescence, EC70 calcium. Troponin I, cardiac muscle (Homo sapiens) + Troponin T, cardiac muscle (Homo sapiens) + …. IANBD-labeled cardiac RTF, Ca2+ fluorescence. inhibition, % at 7.15 µM. actives 0.12% (n = 340,000). AID 493244, 2011;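 active = inhibition above the mean inhibition of all tested compounds plus 3 SD, cut at about 17% in these data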;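 also: assay run at fixed EC70 calcium of 1.6 mM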
ARNT-TACC3 inh: disruptors of ARNT/TACC3 protein interaction, primary screen, biochemical, AlphaScreen, single concentration; AlphaScreen His-ARNT PAS-B/GST-TACC3 binding, luminescence; TACC3 fragment carries E629A point mutation; inhibition, % at 9.99 µM; actives 0.66% (n = 390,000); AID 623870, 2012;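 active = mean inhibition of replicates at least 50% and at least half of replicates each reaching 50%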;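 also: 0% = complete ARNT plus TACC3 wells and 100% = ARNT alone without TACC3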
UCH37 DUB inh: inhibitors of human UCH37 deubiquitinase, primary screen, biochemical, Ub-AMC cleavage, fluorescence | Ubiquitin carboxyl-terminal hydrolase isozyme L5 (Homo sapiens), Q9Y5K5 | purified proteasome/UCH37 | inhibition, % (no concentration beside the values) | actives 0.33% (n = 330,000) | AID 588478, 2011;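 active = mean inhibition over replicate wells above about 20%, limit read from the data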;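 also: 0% = compound-free wells with enzyme and 100% = wells lacking proteasome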
Target sequence (Q9Y5K5 whole entry, looked up): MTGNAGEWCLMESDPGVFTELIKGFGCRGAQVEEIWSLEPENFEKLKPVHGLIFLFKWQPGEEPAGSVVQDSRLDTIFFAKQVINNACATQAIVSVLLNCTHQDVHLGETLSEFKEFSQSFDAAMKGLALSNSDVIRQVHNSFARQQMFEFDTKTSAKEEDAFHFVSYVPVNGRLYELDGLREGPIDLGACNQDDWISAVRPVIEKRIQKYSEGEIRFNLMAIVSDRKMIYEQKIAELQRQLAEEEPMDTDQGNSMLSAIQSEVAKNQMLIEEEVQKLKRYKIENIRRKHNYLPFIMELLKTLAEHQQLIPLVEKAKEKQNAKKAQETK
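Schedule: 30 min plus 25 min, room temperature / Material: human UCH37 within purified proteasomes / Technique: AMC fluorescence intensity at 355/460 nm / Buffer or medium: pH 7.4 Tris-HCl (50 mM) with ovalbumin, ATP-MgCl2, DTT / Controls: wells without proteasome as full block, compound-free enzyme plus substrate as uninhibited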
SUMO Mot1 rescue: yeast Mot1-301 growth rescue at high temperature, primary screen, SUMOylation pathway inhibitor project, S. cerevisiae, ATP luminescence, 38.5C; S. cerevisiae Mot1-301 growth rescue; percent above DMSO median, 100 means doubled; growth rescue, % at 18.8 µM; actives 1% (n = 320,000); AID 2716, 2010;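 active = every valid replicate shows activation above 250% relative to neutral control wells; inactive = the rest, any valid replicate at or below 250%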;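 also: OY570 slx delta 5 strain wells were the positive control but not used for scaling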
Efflux pump inh: inhibitors of Candida efflux pumps in yeast, primary screen, S. cerevisiae, Nile Red, multiplex; S. cerevisiae Candida pump triplex; inhibition, % at 10 µM; AID 485275, 2010; actives 0.44% (n = 330,000);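 active = plate passing quality check with inhibition over a set limit, or well fluorescence over plate mean plus 4 SD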;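 also: Nile Red retained in pooled yeast measured as flow cytometry median fluorescence; 0% = buffer negative control and 100% = Enniatin B positive control; higher means more Nile Red kept so more efflux inhibition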
Yeast cmpd fluor: flagged as fluorescent in efflux inhibitor counter-screen. AID 588517. fluorescence ratio to DMSO, % at 10 µM. S. cerevisiae AD/pABC3, compound fluorescence, flow cytometry. actives 4% (n = 1,700). shares compounds with Efflux pump inh;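 active = fluorescence ratio to DMSO above its plate's cutoff, the plate mean ratio plus 5 SD, cut at about 210% in these data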;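 also: unstained yeast with no Nile Red so the signal is compound autofluorescence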
CaMdr1 efflux inh: inhibitors of Candida albicans Mdr1 efflux, confirmation, flow cytometry, singleplex, Cherry Pick1 set | shares compounds with Efflux pump inh | S. cerevisiae AD/CaMDR1, Nile Red efflux | inhibition, % at 10 µM | actives 1% (n = 1,700) | AID 588518, 2011; in the data active = inhibition above about 26%;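 also: 0% = DMSO vehicle and 100% = reference inhibitor; higher means more Nile Red retained so more efflux inhibition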
CaCdr2 efflux inh: inhibitors of Candida albicans Cdr2 efflux pump, confirmation, S. cerevisiae AD/CaCDR2, flow cytometry, cherry pick 1, singleplex; actives 4% (n = 1,700); Nile Red retention ratio vs DMSO, % at 10 µM; Nile Red retention; shares compounds with Efflux pump inh; in the data active = Nile Red retention ratio vs DMSO above about 190%;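 also: higher ratio means more blocking of Cdr2 efflux of the dye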
CaCdr1 efflux inh: inhibitors of Candida albicans Cdr1 efflux pump, confirmation, S. cerevisiae AD/CaCDR1, flow cytometry, cherry pick 1, singleplex. shares compounds with Efflux pump inh. Nile Red efflux. inhibition, % at 10 µM. actives 1% (n = 1,700);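 active = inhibition above the screen-wide mean plus twice its standard deviation, cut at about 32% in these data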
* marks the source's active call; other numbers are inactive results; i = inactive; x = no result given; + = active, no number.

SMILES	cardiac RTF act	RTF Ca sens inh	ARNT-TACC3 inh	UCH37 DUB inh	SUMO Mot1 rescue	Efflux pump inh	Yeast cmpd fluor	CaMdr1 efflux inh	CaCdr2 efflux inh	CaCdr1 efflux inh
COc1ccc(S(=O)(=O)N2CCOC2CNC(=O)C(=O)NCc2ccccc2OC)cc1 (centres undefined)	3	-7	-27	0	-2	1.1*	102	0	96	0
COc1ccc(Cn2c(=O)c3[nH]cnc3n(-c3ccccc3C)c2=O)cc1	1	-1	12	2	-9	0.8*	100	0	116	0
O=C(O)C1CC=CCC1C(=O)Nc1ccc(N2CCN(Cc3ccccc3)CC2)cc1 (centres undefined)	1	-11	6	x	2	11*	92	0	95	0
COc1ccc(NS(=O)(=O)c2cccc(C(=O)NN=C(C)c3ccc(-n4ccnc4)cc3)c2)cc1	x	x	x	-11	x	x	x	x	x	x
Cc1ccc(S(=O)(=O)Nc2cc(C(C(=O)OC(C)C)C(=O)C(F)(F)F)c(O)c3ccccc23)c(C)c1 (centres undefined)	-9	2	9	-2	0	13*	88	0	96	0
CCOc1ccc(S(=O)(=O)N2CCN(C(=O)c3ccncc3)CC2)cc1	-3	0	-2	-1	-24	7.4*	89	0	91	0
CCOc1ccc(CNC(=O)Cn2nc(C)c3c(C)n(-c4ccc(C)cc4)nc3c2=O)cc1	5	-4	0	6	0	0	100	0	109	0
Cc1cccc(C(=O)Nc2cccc(C(=O)NN=Cc3ccccn3)c2)c1	x	x	x	-1	x	x	x	x	x	x
N#CCCN1CCN(C(=S)c2ccc(-c3ccc(Cl)c(Cl)c3)o2)CC1	-7	3	7	0	155	1.0*	104	0	90	0
CCCCCCCCCC[N+](C)(C)CC/C=C1/c2ccccc2Sc2ccc(Cl)cc21	-14	6	31	x	72	1.8*	98	0	116	0
CC(C)C[C@H](NC(=O)c1nc[nH]c1C(=O)N(C)Cc1ccccc1)C(=O)OC(C)(C)C	-1	-4	8	4	-2	0.9*	116	1	133	1
O=[N+]([O-])c1cc(C=NN/C(=N/c2ccccn2)c2ccccn2)ccc1O	x	x	x	4	x	x	x	x	x	x
CC(C)Cc1nnc(NS(=O)(=O)Cc2ccccc2)s1	-7	-7	-7	3	1	9.0*	108	0	106	0
Cc1ccc2c(nc3s/c(=C\c4ccc(-c5ccccc5C(=O)O)o4)c(=O)n32)c1C	11	-21	-11	x	-11	0.7*	102	0	121	0
CCOC(=O)NN=Cc1ccc(N(CC)CC)cc1O	x	x	x	-4	x	x	x	x	x	x
CCCCCCCCC(=O)NN=C(C)c1ccco1	x	x	x	2	x	x	x	x	x	x
C=CCn1c(-c2ccc(N)cc2)nc2ccccc21	1	-2	-3	-44	265	0	x	x	x	x
CC(=NNC(=O)c1cccs1)c1ccc(N2CCOCC2)cc1	x	x	x	2	x	x	x	x	x	x
O=C(CSc1nnc(-c2ccncc2)n1CC1CCCO1)Nc1ccccc1Cl (centres undefined)	-1	5	6	0	70	0.5*	99	0	107	0
CCOC(=O)c1c(NC(=O)c2ccn(CC)n2)sc2c1CCC2	0	-2	0	-94	80	0.4*	98	0	98	0
COc1cc(C=NNc2ccc(Cl)cc2)ccc1OC(=O)c1cccs1	x	x	x	5	x	x	x	x	x	x
COc1cc(/C=C/C(=O)c2ccc(O)cc2)ccc1OCC#N	1	-8	-4	4	4	11*	95	0	108	0
N#C/C(=C\c1ccc([N+](=O)[O-])o1)C(=O)Nc1ccc(F)cc1	7	-25	14	-1	323*	1.6*	275*	1	172	1
Cc1ccc(-n2nc(C(=O)N3CCOCC3)cc2-c2ccc(Cl)cc2)cc1	3	0	-2	0	-5	0	x	x	x	x
O=C(CSc1nnc(Cc2cccs2)n1Cc1ccco1)Nc1cccc(Cl)c1	-2	-7	1	5	9	0	137	0	89	2
SMILES	cardiac RTF act	RTF Ca sens inh	ARNT-TACC3 inh	UCH37 DUB inh	SUMO Mot1 rescue	Efflux pump inh	Yeast cmpd fluor	CaMdr1 efflux inh	CaCdr2 efflux inh	CaCdr1 efflux inh
COCCCn1c(SCC(=O)OC2CCCCC2)nnc1-c1cccs1	4	1	18	1	-16	1.3*	96	0	120	0
O=[N+]([O-])c1cc2c(cc1/C=N/n1c(-c3ccccc3)n[nH]c1=S)OCO2	1	-11	-2	x	-6	0	x	x	x	x
COc1ccc(-c2cc(C(=O)N3CCCC(C(F)(F)F)C3)c3ccccc3n2)cc1OC (centres undefined)	-14	-16	-5	-41	1	0.4*	105	0	110	0
COc1ccc(N(CC(=O)Nc2cccc([N+](=O)[O-])c2C)S(C)(=O)=O)cc1OC	-2	4	-2	1	-16	8.9*	98	0	103	0
CCOCCCNC(=O)C(Cc1ccccc1)NS(=O)(=O)c1ccc2c(c1)c(=O)n(C)c(=O)n2C (centres undefined)	3	-4	9	2	-6	0	x	x	x	x
COc1ccccc1N1CCN(C(=O)CSc2nc3ncnc(N)c3[nH]2)CC1	0	-1	-3	3	-18	0	x	x	x	x
